# Bioassay records from PubChem.
# Shown are actives, neighbours in structure and some others; about 2.3% of the full set was active somewhere.
# Insulin prom up = MIN6 insulin promoter up-regulation; MIN6 insulin promoter-GFP reporter, high-content imaging; active compounds read high; z-score at 5 µM; 0.3% of 190,000 active;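 active means z-score above 3 at 5 µM with at least 500 cells counted in the well; inconclusive means wells under 500 cells, flagged as cytotoxic or low count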
# Dynein transport = blocks dynein driven cargo transport along microtubules | 3617.4 mouse cells, GR-EGFP nuclear translocation imaging; test concentration mostly 20 µM; stimulated with dexamethasone, 1 µM; active compounds read low | z-score, hits read low | 0.47% of 220,000 active | AID 1381;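 active means plate z-score of nuclear minus cytoplasmic receptor signal below a set negative limit, without overly bright fluorescence or cell loss, cut at about -3.5 in these data, passing the limit was not always enough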;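 further: z-score of nuclear minus cytoplasmic ring GR-EGFP intensity difference per well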
#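 Schedule: 48 h induction, then 1 h compound, then 30 min agonist, 37 °C. Buffer or medium: tetracycline-free induction medium containing charcoal-stripped FBS. Reagent: 1.0 µM final dexamethasone stimulus. Evaluation: nuclear versus cytoplasmic GR-EGFP signal, averaged per well. Signal: high-content fluorescence imaging after fixation.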
# b-catenin transl = alters nuclear translocation of beta-catenin in HeLa cells. nuclear translocation activity, % at 5 µM. immunofluorescence imaging. AID 1665. 0.3% of 190,000 active;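 active means nuclear translocation activity above 50% at 5 µM, with a well cell count of 50 or more; inconclusive means wells under 50 cells across six images, flagged as toxic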;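 further: per-cell ratio of nuclear to cytoplasmic median beta-catenin stain intensity; plate controls were DMSO negative control for no effect and GSK-3 inhibitor IX positive control for full effect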
#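 assay system = human HeLa cells, endogenous beta-catenin | times = compound treatment 24 h, 37°C, 5% CO2 | detection = Anti-beta-catenin immunofluorescence on PFA-fixed, Triton-permeabilized cells, DAPI nuclei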
# Autophagy HCS = autophagy modulation, high-content screen; 0.98% of 190,000 active; AID 463193; MEF GFP-LC3 puncta imaging; test concentration mostly 10 µM; calls only at 10 µM (by protocol);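 active means percentage of spot-positive cells more than 3 SD above its plate mean, without a fluorescence outlier flag or 80% toxicity; inconclusive means no clear call, values can overlap the other calls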;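 further: spot-positive cell cutoff set from DMSO-treated cells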
# MT stabilizer = microtubule stabilization, imaging screen. HeLa tubulin immunostaining HCS, 24 h; share of cells brighter than vehicle mean+2SD. % tubulin-high responders, % at 10 µM. 0.83% of 200,000 active. AID 2205;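 active means plate Z-score above 3 for both tubulin-high and condensed-nucleus cell shares, with cell loss under 80%, at 10 µM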;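 further: anti alpha tubulin signal scored within the nucleus-defined area of each cell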
# Active calls of the source: *; i = inactive; ? = inconclusive; / = not tested or not shown; + = active, no number.
SMILES,Insulin prom up,Dynein transport,b-catenin transl,Autophagy HCS,MT stabilizer
COc1ccc2cc(CN(CC3CCCO3)C(=S)Nc3ccccc3)c(=O)[nH]c2c1 (centres undefined),0.37,-0.52,43,i,27*
Cc1ccc(NC(=S)NC(=O)c2ccc(F)cc2)cc1S(=O)(=O)Nc1cccc(Cl)c1,0.78,1.3,5,i,20*
CCOC(=O)COc1cccc2c(=O)n(CC(=O)NCc3ccccc3)ccc12,0.13,-0.45,56*,/,/
N=c1sccn1CC(=O)Nc1ccc(Cl)cc1[N+](=O)[O-],0.13,-0.34,-2,/,/
O=C(CCc1nnc(CCCCc2ccccc2)o1)N1CCCCC1CCO (centres undefined),0.15,0.49,2,/,/
CC(=O)N1CCCN(Cc2cn(-c3cccc(C)c3)nc2-c2cccc(F)c2)CC1,-0.42,-0.71,1,/,/
COc1ccc(Cl)cc1/C=C(\C#N)C(N)=O,2,-0.0036,-1,i,3
Cc1cccc(C(=O)Nc2ccc(O)c3c(=O)cc(-c4ccccc4Cl)oc23)c1,-0.31,0.046,/,+,4
COc1cccc(NC(=O)c2cc([N+](=O)[O-])ccc2NC(=O)CNCC2CCCO2)c1 (centres undefined),-0.47,1.3,-1,+,2
COc1ccc2c(c1)NC(c1cc(Cl)cc(Cl)c1O)c1cccn1-2 (centres undefined),-0.15,-0.47,2,+,2
O=C(C1CCN(c2nnc(-n3cccc3)s2)CC1)N1CCN(Cc2ccc3c(c2)OCO3)CC1,-0.91,0.25,-1,i,6
Cc1nn(-c2ccccc2)c(C)c1/C=N/NC(=O)c1cc(-c2ccc(Br)s2)[nH]n1,0.1,0.052,36,i,22
[O-][N+]1=c2ccc(Nc3ccccc3)cc2=NC12CCCCC2,-0.35,-1.4,12,i,29*
O=C(CCN1CCN(c2ccccc2)CC1)N/N=C/c1ccccc1OC(F)F,0.01,0.14,/,+,5
Nc1cc2c(cc1C(=O)c1ccccc1F)OCCO2,-0.46,1.3,-1,i,3
CCC(CC)NC(=O)c1cccc(Oc2ccccc2)c1,-0.38,0.22,0,i,4
CCN1/C(=N\N)c2cccc3cccc1c23,1.8,0.24,0,+,19
c1ccc(-c2csc(-n3cnnn3)n2)cc1,3.1*,0.18,1,i,2
COc1ccc(-c2cc(C(=O)N3CCN(c4ccccn4)CC3)c3ccccc3n2)cc1,-0.86,-0.44,0,i,29*
C=CCN1CC(O)=C(c2ccccc2)C1=N,0.72,-0.59,5,i,34*
CCOC(=O)c1[nH]c2ccc(OC)cc2c1NC(=O)c1nonc1C,-0.26,1.4,-1,i,2
Cc1cc2cc(CN(CC3CCCO3)C(=S)NCc3ccco3)c(=O)[nH]c2cc1C (centres undefined),-0.48,-0.23,0,i,2
Cc1cccc(-c2cc(C(=O)Nc3ccc4c(c3)OCCO4)c3ccccc3n2)c1,1.2,-0.1,1,i,2
CC(/C=N/NC(=O)c1cc(-c2ccccc2)nc2ccccc12)=C\c1ccco1,-0.41,-0.2,155*,i,7
Cc1ccnc(NC(=S)NC(=O)/C=C/c2ccco2)c1,0.55,-0.34,-2,i,21*
SMILES,Insulin prom up,Dynein transport,b-catenin transl,Autophagy HCS,MT stabilizer
COc1ccccc1-c1nnc2n1N=C(c1ccc(O)c(O)c1)CS2,-3,-0.62,41,i,21*
O=C(O)c1cccc(COCC(F)(F)C(F)F)c1,-0.36,-0.058,2,+,3
COc1ccc2ccccc2c1CNC(=O)CC1C(=O)NCCN1CC(C)(C)C (centres undefined),0.55,0.14,1,/,/
Cc1c(CN2CCC(CO)(CCOc3ccccc3)CC2)[nH]c2c(Cl)cccc12,-2.2,-0.38,1,i,29*
Cc1cnc(C(=O)OCC(=O)N(Cc2ccccc2)C(C)C)cn1,0.32,-0.93,-6,i,3
CSc1nc(C=Nc2ccccc2Cl)c(O)n1Cc1cccc(Cl)c1,-1,1.3,0,/,/
CS(=O)(=O)c1ccc2nc(NC(=O)c3ccc(NS(=O)(=O)c4cccc([N+](=O)[O-])c4)cc3)sc2c1,-0.23,-0.34,0,/,/
Cc1sc(Cc2nc(O)cs2)nc1-c1ccccc1,-0.11,0.17,1,i,2
COc1ccc(-c2ccc3c(N)c(C(=O)c4ccc(OC)c(OC)c4)sc3n2)cc1,/,0.11,/,+,3
CCOC(=O)c1c(CN2CCN(C)CC2)oc2ccc(OC)cc12,0.15,-0.085,0,i,4
Cc1ccc(Nc2c(N)c(=O)oc3ccccc23)cc1,/,-0.64,0,+,30*
COC(=O)Cc1[nH]nc2c1C(c1ccc(O)c(OC)c1)C(C#N)=C(N)O2 (centres undefined),-0.28,-0.42,0,/,/
CCN1C(=O)/C(=C2/C=Cc3ccccc3N2C)OC1=S,0.83,-0.63,0,i,2
CCOc1cc(N(CC)CC)ccc1/C=C(/C#N)c1nc2ccccc2[nH]1,/,3.6,-1,+,12
Nc1ccc(N2CCN(c3ccc(F)cc3)CC2)cc1,-0.31,0.56,-2,i,4
CCOc1ccccc1C(=O)Nc1ccccc1C(N)=O,0.2,2.4,-3,i,4
Cc1ccc(CNC(=O)CNC(=S)N(Cc2ccccc2)Cc2ccccc2F)cc1,-0.62,0.42,-1,+,2
Cc1ccc(CNC(=O)CSCc2ccccc2)cc1,-0.07,-0.68,1,+,3
CCN1/C(=C/c2ccc3cc(C)ccc3[n+]2CC)Sc2cc(C)ccc21,?,-2.6,3,?,4
Cc1ccc(-c2nn3c(C)nnc3c3ccccc23)cc1S(=O)(=O)N1CCN(CCO)CC1,-0.92,0.18,-1,+,2
C=C(C)COc1ccc(-c2[nH]ncc2Oc2ccccc2OC)c(O)c1,1.1,0.39,5,i,4
O=C1CCC(C(=O)NCCCn2ccnc2)N1 (centres undefined),0.65,2.2,-1,+,5
CCn1nc(C)c(CNC(=O)Nc2ccc3c(c2)OCO3)c1C,-0.26,-0.42,0,i,/
O=C(COc1ccc([N+](=O)[O-])cc1)NC(C(=O)O)C(O)c1cccc([N+](=O)[O-])c1 (centres undefined),-0.24,-0.37,2,i,2
COc1ccc(C(=O)O)cc1S(=O)(=O)NCCN(C)C,-0.6,0.9,-2,/,/
Cc1ccc2c(c1)-c1c(ssc1=S)C(C)(C)N2C(=O)c1ccco1,-0.88,0.65,-2,i,37*
CC1CCN(S(=O)(=O)N2CCC(C(=O)N3CCC(N(C)CC4CCCO4)CC3)CC2)CC1 (centres undefined),0.1,-0.18,/,i,6
CCOc1c(OC)cccc1C1CC(=O)Nc2cc(OC)c(OC)cc21 (centres undefined),-0.72,2.8,0,/,9
